Source: PubChem (Broad Institute)
Hits are enriched below; roughly 1.6% of the tested compounds scored in any of these assays.
SR-BI uptake up: enhances SR-BI lipid uptake from DiI-HDL | CHO ldlA[mSR-BI] cells, DiI-HDL uptake fluorescence, 3 h; 100 = double the neutral-control signal | activation, % at 12.5 µM | 320,000 compounds, 0.096% hits;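 active means mean replicate activation of at least 60% and every replicate at or above 60%; inconclusive means mean or all-replicate condition met, but not both; inactive means mean below 60% and not all replicates reaching 60%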;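 further: 0% = median plate neutral-control signal and 100% = twice that signal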
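System: LDL receptor-deficient CHO ldlA cells overexpressing murine SR-BI | Timing: 3 h uptake period with compound, 37 °C | Medium: HEPES-buffered (25 mM, pH 7.4) F12 plus 0.5% BSA | Dosing: Single-point compound dose | Signal: Bottom-read fluorescence, 550/595 nm | Read-out: Retained DiI signal reflecting DiI-HDL uptake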
PvdQ inh: P. aeruginosa PvdQ acylase inhibition; purified PvdQ acylase, fluorescence plate reader; inhibition, % at 10 µM; 340,000 compounds, 0.063% hits; AID 488965; in the data active means inhibition above about 30%, passing the limit was not always enough; inconclusive means no clear call, values can overlap the other calls;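 further: 0% = vehicle neutral wells and 100% = reference inhibitor wells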
dFosB act: enhances mouse delta FosB homodimer DNA binding | purified delta FosB, TAMRA-CDK5 oligo fluorescence polarization; percent of positive-control signal above neutral wells | activation, % at 25 µM | 340,000 compounds, 0.99% hits | P13346;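 active means mean activation above about 17%, with every replicate also reaching it, limit read from the data, passing the limit was not always enough; inconclusive means only one of the two conditions met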
SR-BI DiI inh: inhibitors of mouse SR-BI mediated HDL lipid uptake. Q61009. ldlA[mSR-BI] CHO cells, DiI-HDL uptake fluorescence, 3 h. inhibition, % at 12.5 µM. 320,000 compounds, 0.96% hits. AID 488896;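 active means mean replicate inhibition of at least 70% and a set share of replicates each scoring 70 or more; inconclusive means meets just one of the two criteria; inactive means fails both criteria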;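 further: 0% = median of neutral control wells and 100% = median of positive control wells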
RAD54 inh: blocks human RAD54 Holliday junction branch migration; Q92698; FAM/BHQ fluorescence; inhibition, % at 10.4 µM; 360,000 compounds, 0.14% hits; AID 602329;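 active means mean normalized replicate activity at least 40 and at least half of replicates scoring 40 or more; inconclusive means only one of the two criteria met; inactive means mean below 40 and under half of replicates reaching 40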;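 further: 0% = median of neutral control wells and 100% = median of positive control wells; inhibitors cause a drop in the FAM fluorescence signal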
Target sequence (Q92698 whole entry, looked up): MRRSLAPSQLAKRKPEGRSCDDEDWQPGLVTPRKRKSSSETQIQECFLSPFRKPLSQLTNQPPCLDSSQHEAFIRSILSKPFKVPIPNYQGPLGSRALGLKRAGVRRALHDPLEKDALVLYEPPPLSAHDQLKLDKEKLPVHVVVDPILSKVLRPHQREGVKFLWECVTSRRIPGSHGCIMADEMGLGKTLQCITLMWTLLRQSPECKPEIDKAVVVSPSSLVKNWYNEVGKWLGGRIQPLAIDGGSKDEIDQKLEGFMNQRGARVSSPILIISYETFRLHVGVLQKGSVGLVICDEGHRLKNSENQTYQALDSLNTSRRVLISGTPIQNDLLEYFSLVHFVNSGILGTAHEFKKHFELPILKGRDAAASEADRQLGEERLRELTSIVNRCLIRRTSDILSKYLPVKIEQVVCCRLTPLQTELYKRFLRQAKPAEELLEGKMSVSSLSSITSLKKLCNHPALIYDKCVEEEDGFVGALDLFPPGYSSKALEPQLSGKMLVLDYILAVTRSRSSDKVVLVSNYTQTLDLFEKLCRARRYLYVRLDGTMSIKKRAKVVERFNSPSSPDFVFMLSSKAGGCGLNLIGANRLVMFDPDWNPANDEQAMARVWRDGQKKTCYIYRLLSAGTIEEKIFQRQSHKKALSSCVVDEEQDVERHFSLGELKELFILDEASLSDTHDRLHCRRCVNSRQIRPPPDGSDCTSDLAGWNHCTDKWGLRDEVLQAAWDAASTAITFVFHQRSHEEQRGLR
S100A4 MyoIIA: inhibitors of human S100A4 binding to myosin IIA peptide; 360,000 compounds, 0.14% hits; P26447; S100A4/TAMRA-MyoIIA peptide fluorescence polarization; inhibition, % at 10.7 µM;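 active means mean inhibition of at least 70% across replicates, with every replicate also reaching that level; inconclusive means mean inhibition reaches 70% but some replicates fall short; inactive means mean inhibition below 70%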
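Test system: S100A4 monomer protein. Medium: HEPES buffer with Ca2+, pH 7.2. Reagent: fluorescent myosin IIA peptide, 5 nM. Compound dosing: single-point compound testing. Timing: 5 min between mix addition and reading. Benchmarks: DMSO neutral and TFP positive wells.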
DNA binding: counter-screen for Rad54 inhibitors: DNA binding compounds; shares compounds with RAD54 inh; Acridine orange-DNA displacement, fluorescence polarization, 20 min; AC50, µM (doses to about 35 µM), inactives show top-dose activity change, negative = DNA binding; 460 compounds, 8% hits; AID 651673;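 active means signal drop giving an AC50 within twice the top valid tested concentration of each sample, actives reach about 35 µM in these data; inactive means activity opposite to expected, plus the rest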;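 further: polarization loss reports compound binding to salmon sperm DNA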
The depositor's hits bear a star; i = inactive; ? = inconclusive; . = not tested or not shown.

SMILES	SR-BI uptake up	PvdQ inh	dFosB act	SR-BI DiI inh	RAD54 inh	S100A4 MyoIIA	DNA binding
COc1cccc(Cn2nnc(C(=O)Nc3cc(Cl)ccc3OC)c2N)c1	-17	0	2	17	-6	0	.
CCOC(=O)c1c(-c2ccc(-c3ccccc3)cc2)csc1NC(=O)CNCCN(C)C	5	0	-38	-5	53*	-10	5%
COc1ccc2c(c1)c1ncn(CCN3CCCCC3)c(=O)c1n2C	20	-20	6	-20	52*	.	15%
Cc1ccc(S(=O)(=O)Nc2ccc3c(c2)C(=O)N([C@H](C)CO)C[C@H](C)[C@@H](CN(C)C(=O)CCC(F)(F)F)OCCCC[C@H](C)O3)cc1	.	.	.	.	1	-9	.
COc1ccc(Cn2cc3c(-c4ccc(F)cc4)nnc-3c3cc(OC)c(OC)cc32)cc1	19	-2	34*	-19	64*	4	0%
CCN(CC(=O)Nc1c(F)cccc1F)C(=O)CCc1nc2ccccc2c(=O)[nH]1	-7	-10	-11	7	.	0	.
CCCN1CCN(CCCNC(=O)CCn2nc(-c3ccccc3)ccc2=O)CC1	16	-3	-8	-16	-8	-6	.
COc1ccc(CCNc2c3ccccc3nc3ccccc23)cc1OC	43	1	30*	-43	100*	0	-12%
Cc1cc(N2CCN(C)CC2)nc2ccc(NC(=S)NCCCN3CCN(C)CC3)cc12	.	-6	13	.	78*	-25	-6%
CN(C)S(=O)(=O)c1cccc(NC(=O)/C=C/c2ccc(S(=O)(=O)N3CCOCC3)cc2)c1	-52	-11	-3	52	5	0	.
COc1ccc2cc3cc(C(=O)NCCCN4CCC(C)CC4)oc3nc2c1	-11	-4	-33	11	58*	.	-20%
Cc1ccc(C)c(N2CCN(C(=S)Nc3ccc4nc(N5CCN(C)CC5)cc(C)c4c3)CC2)c1	-35	-12	7	35	?	2	5%
CCOc1ccc2[nH]c3c(NCCN(C)C)ncnc3c2c1	16	-12	-1	-16	?	12	0%
CC(=O)OCC1=C(C(=O)OC(C)(C)C)N2C(=O)[C@@H](NC(=O)Cc3ccccc3)[C@H]2SC1	-30	-6	-8	30	0	-1	.
COc1cccc(C(=O)Nc2ccc3c(c2)C(=O)N(C)C[C@@H](OC)[C@@H](C)CN[C@H](C)CO3)c1	.	.	.	.	5	-8	.
Cc1[nH]ccc2c1[nH]c1cc(=O)ccc12	0	-9	10	0	68*	13	-12%
CCN1CCN(CCCNC(=O)c2cc3cc4ccc(OC)cc4nc3o2)CC1	-21	-16	-36	21	56*	.	-22%
CN(C)CCCN(C(=O)c1ccc(S(=O)(=O)N2CCc3ccccc3C2)cc1)c1nc2c(F)cccc2s1	5	-6	-1	-5	8	28	.
O=C(C[C@H]1CC[C@@H](NC(=O)c2ccccc2)[C@H](CO)O1)NCc1ccc(Oc2ccccc2)cc1	.	.	.	.	7	4	.
CCS(=O)(=O)Nc1ccc2c(c1)C(=O)N(C)[C@H]1CC[C@@H](CC(=O)N[C@H]3CCN(Cc4ccccc4)C3)O[C@H]1CO2	.	.	.	.	9	.	.
COc1ccc2c(c1)c1ncn(CCN3CCNCC3)c(=O)c1n2C	-5	-5	-1	5	.	-4	.
Cc1cccc(C)c1-n1c(C)cc(/C=N/NC(=O)CSc2ncccn2)c1C	-18	-15	-14	18	.	26	.
COc1ccc2c(c1)c1ncn(CCN3CCCC3)c(=O)c1n2C	5	-16	4	-5	59*	.	3%
COc1cccc(-c2cc3nc(NCCCN(C)C)n(C)c(=O)c3s2)c1	.	.	.	.	62*	-7	-2%
COc1ncccc1-c1cc2nc(NCCCN(C)C)n(C)c(=O)c2s1	.	.	.	.	90*	-1	-19%
SMILES	SR-BI uptake up	PvdQ inh	dFosB act	SR-BI DiI inh	RAD54 inh	S100A4 MyoIIA	DNA binding
O=[N+]([O-])c1ccccc1/C=C/c1ccncc1	.	.	.	.	9	8	.
O=C(Nc1nccs1)[C@H]1[C@H](CO)[C@H]2Cn3c(ccc(-c4cccnc4)c3=O)[C@H]2N1CC1CCCC1	.	.	.	.	-1	3	.
CN(C)CCCNc1nc2cc(-c3ccc4c(ccn4C)c3)sc2c(=O)n1C	.	.	.	.	54*	3	0%
C[C@H]1CN([C@@H](C)CO)C(=O)c2cccc(NS(=O)(=O)c3cn(C)cn3)c2O[C@@H]1CN(C)C	.	.	.	.	0	-2	.
COc1ccc(OC)c2[nH]c(C(=O)O)cc12	-6	4	-4	6	6	-1	.
C[C@@H]1CN([C@@H](C)CO)C(=O)c2cc(NS(=O)(=O)c3ccccc3)ccc2O[C@@H]1CN(C)CC1CCCCC1	.	.	.	.	-8	9	.
OCCN1CCN(c2ncnc3sc(-c4ccccc4)cc23)CC1	-25	-8	8	25	?	-3	-21%
Cc1ccc2[nH]c(=O)c(CN(CCN3CCOCC3)C(=O)Nc3ccc(F)cc3)cc2c1	0	-5	-12	0	-1	.	.
O=C(CCN1CCCCC1)N[C@H]1CC[C@@H](CCNS(=O)(=O)c2ccccc2)O[C@@H]1CO	.	.	.	.	3	.	.
O=C(C[C@H]1CC[C@H]2[C@@H](COC[C@H](O)CN2Cc2cccc(Cl)c2)O1)Nc1nccs1	.	.	.	.	-1	0	.
CCCCN(CC)CCCNC(=S)Nc1ccc2nc(N3CCN(CC)CC3)cc(C)c2c1	-8	-13	14	8	71*	-20	0%
CCCN1CCN(C(=S)Nc2ccc3nc(N4CCN(CC)CC4)cc(C)c3c2)CC1	-12	-16	5	12	62*	8	3%
C[C@@H]1CCCCO[C@H](CN(C)Cc2ccc(Cl)c(Cl)c2)[C@H](C)CN([C@@H](C)CO)C(=O)c2cc(NC(=O)Cc3ccccc3)ccc2O1	.	.	.	.	4	5	.
N=c1n(CCN2CCCCC2)c2ccccc2n1CC(=O)c1cccc([N+](=O)[O-])c1	-68	-22	21*	68	87*	-10	-10%
CC(=O)Nc1ccc(NC(=O)c2ccc3c(c2)CCN3S(C)(=O)=O)cc1	-12	-3	4	12	12	-8	.
CCOc1ccc(OCC(=O)Nc2cc(Cl)ccc2-n2cncn2)cc1	.	.	.	.	0	-2	.
COc1cccc(S(=O)(=O)N[C@H]2C=C[C@@H](CC(=O)NCc3ccncc3)O[C@H]2CO)c1	.	.	.	.	-3	-10	.
Cc1ccc(/C=N/n2c(-c3cccc(Cl)c3)n[nH]c2=S)o1	.	.	.	.	-4	-4	.
CCCCN(CC)CCCNC(=S)Nc1ccc2nc(N3CCN(C)CC3)cc(C)c2c1	-19	-13	15	19	89*	3	13%
